# Test results reported in ChEMBL document CHEMBL6134764, “Synthesis and biological evaluation of novel D-ring fused steroidal N(2)-substituted-1,2,3-triazoles” (RSC Med Chem, 2025).
# Activity calls are given as the source filed them. The rule behind the calls is not given here.
# How the values were obtained:
# [1] = biological target: T1, Aldo-keto reductase family 1 member C4 (Homo sapiens) (UniProt P17516); test: Inhibition of N-terminal his-tagged recombinant human AKR1C4 assessed as NADPH consumption using 9,10-phenanthrenequinone as substrate at 33 uM by fluorescence spectroscopic analysis relative to control
# T1 sequence (whole entry): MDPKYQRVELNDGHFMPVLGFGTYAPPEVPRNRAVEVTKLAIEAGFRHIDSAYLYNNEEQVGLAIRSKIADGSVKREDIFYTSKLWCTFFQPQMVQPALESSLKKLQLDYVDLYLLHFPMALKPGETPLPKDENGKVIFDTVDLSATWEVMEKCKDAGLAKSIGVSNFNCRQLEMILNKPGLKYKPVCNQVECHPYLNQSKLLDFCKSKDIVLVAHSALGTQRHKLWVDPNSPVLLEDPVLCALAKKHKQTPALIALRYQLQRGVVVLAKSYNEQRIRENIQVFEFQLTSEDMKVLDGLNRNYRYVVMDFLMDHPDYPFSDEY
# Summary of the method: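 N-His-tagged human AKR1C4 from E. coli BL21(DE3), purified by Ni-affinity and size exclusion. Enzyme at 160 μg/mL with 17 μM 9,10-phenanthrenequinone and 250 μM NADPH in 100 mM potassium phosphate pH 6.0, 37 °C, duplicate. Compound at 33 μM final. NADPH fluorescence (ex 340/em 460 nm) read every 30 s for 10 min; inhibition from linear slope vs uninhibited enzyme (100%).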
# [2] = biological target: Estrogen receptor beta (Homo sapiens) (UniProt Q92731); test: Binding affinity to human recombinant ERbeta ligand binding domain extracted from saccharomyces cerevisiae coexpressing yellow fluorescent protein assessed as relative binding affinity at 10 uM incubated for 14 to 16 hrs by fluorimetry based fluorescence microscopic analysis; conditions: time 14-16 hrs
# Chain of Estrogen receptor beta (Homo sapiens) (Q92731 whole entry, the tested form may be a part): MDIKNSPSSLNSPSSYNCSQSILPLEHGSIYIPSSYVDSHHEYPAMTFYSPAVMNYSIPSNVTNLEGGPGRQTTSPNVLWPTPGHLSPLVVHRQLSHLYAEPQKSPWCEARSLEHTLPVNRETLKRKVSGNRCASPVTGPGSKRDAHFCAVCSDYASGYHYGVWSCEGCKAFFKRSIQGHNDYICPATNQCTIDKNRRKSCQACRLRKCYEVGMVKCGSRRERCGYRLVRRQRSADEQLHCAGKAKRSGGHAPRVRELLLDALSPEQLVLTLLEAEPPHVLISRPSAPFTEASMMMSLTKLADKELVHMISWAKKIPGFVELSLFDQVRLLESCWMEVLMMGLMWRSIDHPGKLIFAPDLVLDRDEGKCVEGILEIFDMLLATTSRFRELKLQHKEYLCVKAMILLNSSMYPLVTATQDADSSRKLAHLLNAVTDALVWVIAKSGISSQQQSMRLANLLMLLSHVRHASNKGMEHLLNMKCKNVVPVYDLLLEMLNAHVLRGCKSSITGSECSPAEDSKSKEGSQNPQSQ
# Summary of the method: (§1)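 S. cerevisiae FY250 carrying receptor LBD–EYFP fusions (human ERα, ERβ, AR; rat GR); raffinose drop-out medium, grown to OD600 ~0.6, fusion induced with 2% galactose. Compounds 10 μM (ER, AR) or 100 μM (GR), 14–16 h, 25 °C, dark; DMSO solvent control. Fluorescence at ex/em 485/538 nm, triplicate; fold change vs DMSO (normalized to 1).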
# [3] = biological target: T2, Androgen receptor (Homo sapiens) (UniProt P10275); test: Binding affinity to human recombinant androgen receptor ligand binding domain extracted from saccharomyces cerevisiae coexpressing yellow fluorescent protein assessed as relative binding affinity at 10 uM incubated for 14 to 16 hrs by fluorimetry based fluorescence microscopic analysis; conditions: time 14-16 hrs; summary of the method: as §1
# T2 sequence (whole entry): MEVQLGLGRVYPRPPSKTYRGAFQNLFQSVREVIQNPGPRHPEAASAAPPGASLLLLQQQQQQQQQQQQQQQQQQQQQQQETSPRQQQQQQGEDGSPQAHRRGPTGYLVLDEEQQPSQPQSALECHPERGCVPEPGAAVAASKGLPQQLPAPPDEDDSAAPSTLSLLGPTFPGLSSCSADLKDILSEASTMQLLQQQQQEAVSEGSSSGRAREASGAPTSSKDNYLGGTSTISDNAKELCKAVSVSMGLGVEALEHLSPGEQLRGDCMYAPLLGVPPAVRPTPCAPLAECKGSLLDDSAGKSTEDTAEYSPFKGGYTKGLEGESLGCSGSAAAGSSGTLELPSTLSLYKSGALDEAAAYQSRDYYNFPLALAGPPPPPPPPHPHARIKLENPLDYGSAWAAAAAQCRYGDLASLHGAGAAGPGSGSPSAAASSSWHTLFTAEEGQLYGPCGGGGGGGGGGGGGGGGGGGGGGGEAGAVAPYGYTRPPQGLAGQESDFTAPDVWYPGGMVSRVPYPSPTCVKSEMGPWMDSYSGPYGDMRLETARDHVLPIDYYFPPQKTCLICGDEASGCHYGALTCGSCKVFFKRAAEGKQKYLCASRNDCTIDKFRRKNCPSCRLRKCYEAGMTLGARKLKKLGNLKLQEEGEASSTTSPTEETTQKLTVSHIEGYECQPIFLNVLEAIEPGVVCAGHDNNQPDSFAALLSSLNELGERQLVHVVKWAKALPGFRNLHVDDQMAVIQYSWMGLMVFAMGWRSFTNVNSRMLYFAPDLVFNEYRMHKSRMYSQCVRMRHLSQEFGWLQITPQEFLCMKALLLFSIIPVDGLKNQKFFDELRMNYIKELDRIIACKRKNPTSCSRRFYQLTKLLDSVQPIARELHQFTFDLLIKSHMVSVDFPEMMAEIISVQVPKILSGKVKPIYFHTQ
# [4] = biological target: T3, Estrogen receptor (Homo sapiens) (UniProt P03372); test: Binding affinity to human recombinant ERalpha ligand binding domain extracted from saccharomyces cerevisiae coexpressing yellow fluorescent protein assessed as relative binding affinity at 10 uM incubated for 14 to 16 hrs by fluorimetry based fluorescence microscopic analysis; conditions: time 14-16 hrs; summary of the method: as §1
# T3 sequence (whole entry): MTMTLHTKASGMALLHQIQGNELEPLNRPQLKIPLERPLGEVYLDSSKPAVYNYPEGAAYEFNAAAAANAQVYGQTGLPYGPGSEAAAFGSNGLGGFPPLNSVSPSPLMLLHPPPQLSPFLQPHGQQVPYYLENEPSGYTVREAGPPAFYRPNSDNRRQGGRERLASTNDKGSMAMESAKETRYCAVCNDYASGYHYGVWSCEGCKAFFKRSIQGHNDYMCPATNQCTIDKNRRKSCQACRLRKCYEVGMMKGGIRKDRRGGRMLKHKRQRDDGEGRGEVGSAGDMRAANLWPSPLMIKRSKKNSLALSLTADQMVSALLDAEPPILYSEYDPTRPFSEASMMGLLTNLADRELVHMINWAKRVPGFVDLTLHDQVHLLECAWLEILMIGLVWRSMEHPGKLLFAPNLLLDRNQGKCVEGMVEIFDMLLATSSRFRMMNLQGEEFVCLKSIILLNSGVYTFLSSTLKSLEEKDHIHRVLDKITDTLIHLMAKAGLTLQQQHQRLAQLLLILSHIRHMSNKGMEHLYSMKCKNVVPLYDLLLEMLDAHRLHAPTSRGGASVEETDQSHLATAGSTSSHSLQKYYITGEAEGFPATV
# [5] = Toxicity in human hTERT-BJ cells assessed as reduction in cell viability at 0.01 to 100 uM incubated for 72 hrs by resazurin assay; type: cell-based; conditions: dose 0.01-100 µM
# Summary of the method: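 hTERT-immortalized BJ-5ta foreskin fibroblasts grown in high-glucose DMEM with 20% Medium 199 and 10% FBS. Exposed to 0.01–100 μM for 72 h, then 0.01 mg/mL resazurin for 2 h, fluorescence at 584 nm; n = 3; one-way ANOVA with Dunnett's test vs control.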
# HCT-116 = test: Cytotoxicity against human HCT-116 cells assessed as reduction in cell viability incubated for 72 hrs by resazurin assay; conditions: HCT-116, 72 h
# Huh-7 = test: Cytotoxicity against human Huh-7 cells assessed as reduction in cell viability incubated for 72 hrs by resazurin assay; conditions: Huh-7, 72 h
# MCF7 = test: Cytotoxicity against human MCF7 cells assessed as reduction in cell viability incubated for 72 hrs by resazurin assay; conditions: MCF7, 72 h
# MDA-MB-231 = test: Cytotoxicity against human MDA-MB-231 cells assessed as reduction in cell viability incubated for 72 hrs by resazurin assay; conditions: MDA-MB-231, 72 h
Compound,inhibition [1],Activity [2],Activity [3],Activity [4],Activity [5],IC50 (HCT-116),IC50 (Huh-7),IC50 (MCF7),IC50 (MDA-MB-231)
Cn1nc2c(n1)[C@@]1(C)CC[C@@H]3c4ccc(OCc5ccccc5)cc4CC[C@H]3[C@@H]1C2,0%,,inactive,inactive,,,,,
C[C@]12CC[C@@H]3c4ccc(OCc5ccccc5)cc4CC[C@H]3[C@@H]1Cc1nn(Cc3ccccc3)nc12,0%,Active,inactive,inactive,,,,,
CC(C)Cc1ccc(C(C)C(=O)O)cc1 (configuration not stated),43.9%,,,,,,,,
CCCCCCCCn1nc2c(n1)[C@@]1(C)CC[C@@H]3c4ccc(OCc5ccccc5)cc4CC[C@H]3[C@@H]1C2,0%,,inactive,inactive,,,,,
CCn1nc2c(n1)[C@@]1(C)CC[C@@H]3c4ccc(OCc5ccccc5)cc4CC[C@H]3[C@@H]1C2,0%,,inactive,inactive,,,,,

# The next lines start with results.
inhibition [1],Activity [2],Activity [3],Activity [4],Compound,Activity [5],IC50 (HCT-116),IC50 (Huh-7),IC50 (MCF7),IC50 (MDA-MB-231)
8.32%,Active,inactive,inactive,CC(=O)O[C@H]1CC[C@@]2(C)C(=CC[C@@H]3[C@@H]2CC[C@]2(C)c4nn(C(C)=O)nc4C[C@@H]32)C1,,,,,
0%,,inactive,inactive,CCOC(=O)Cn1nc2c(n1)[C@@]1(C)CC[C@H]3[C@@H](CC=C4C[C@@H](O)CC[C@@]43C)[C@@H]1C2,,,,,
2.81%,,inactive,inactive,CCn1nc2c(n1)[C@@]1(C)CC[C@H]3[C@@H](CC=C4C[C@@H](O)CC[C@@]43C)[C@@H]1C2,,,,,
2.29%,,inactive,inactive,C[C@]12CC[C@H](O)CC1=CC[C@@H]1[C@@H]2CC[C@]2(C)c3nn(CCN)nc3C[C@@H]12,Toxic,22.3 µM,22.3 µM,22.3 µM,22.3 µM
0%,,inactive,inactive,C[C@]12CC[C@H](O)CC1=CC[C@@H]1[C@@H]2CC[C@]2(C)c3nn(Cc4ccccc4)nc3C[C@@H]12,,,,,
0%,Active,inactive,inactive,Cn1nc2c(n1)[C@@]1(C)CC[C@H]3[C@@H](CC=C4C[C@@H](O)CC[C@@]43C)[C@@H]1C2,,,,,
0%,,inactive,inactive,CCCCn1nc2c(n1)[C@@]1(C)CC[C@H]3[C@@H](CC=C4C[C@@H](O)CC[C@@]43C)[C@@H]1C2,,,,,
